Measurements taken from ChEMBL document CHEMBL1129660, “Studies on 6-aminoquinolones: synthesis and antibacterial evaluation of 6-amino-8-methylquinolones” (J Med Chem, 1996).
In brackets after ≈: the same amount, converted by molar mass.

Experiments:
Assay type in all cases: functional
Escherichia coli [1] = assay: Antibacterial activity tested against Escherichia coli ATCC 8739
Procedure, shortened: (§1)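 MICs (µg/mL) determined by conventional agar dilution against a panel of eight Gram-negative and five Gram-positive reference strains.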

Escherichia coli [2] = assay: Antibacterial activity tested against Escherichia coli ISF 432; procedure, shortened: as §1
Enterobacter cloacae = assay: Antibacterial activity tested against Enterobacter cloacae OMNFI 174
Bacteria = assay: Geometric mean of antibacterial activity (Gram +ve bacteria) of the compound
Procedure, shortened: (§2)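 Geometric means calculated from agar-dilution MICs (µg/mL), taken separately across the five Gram-positive and the eight Gram-negative panel strains.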

[3] = Geometric mean of antibacterial activity (Gram -ve bacteria) of the compound; procedure, shortened: as §2
Klebsiella pneumoniae = assay: Antibacterial activity tested against Klebsiella pneumoniae (Klebsiella pneumoniae) ATCC 10031; procedure, shortened: as §1
Proteus vulgaris = assay: Antibacterial activity tested against Proteus vulgaris CNUR 5; procedure, shortened: as §1
Providencia stuartii = assay: Antibacterial activity tested against Providencia stuartii CNUR 5; procedure, shortened: as §1
Pseudomonas aeruginosa = assay: Antibacterial activity tested against P. ae (Pseudomonas aeruginosa) ATCC 9027; procedure, shortened: as §1
Shigella = assay: Antibacterial activity tested against Shigella enteritidis; procedure, shortened: as §1
Staphylococcus aureus [4] = assay: Antibacterial activity against Staphylococcus aureus ATCC 6538; procedure, shortened: as §1
Staphylococcus aureus [5] = assay: Antibacterial activity against Staphylococcus aureus MPR 5; procedure, shortened: as §1
Enterococcus faecalis = assay: Antibacterial activity tested against Streptococcus faecalis LEP Br; procedure, shortened: as §1
[6] = tested on: Staphylococcus epidermidis; assay: Antibacterial activity tested against Staphylococcus epidermidis CPHL A2; procedure, shortened: as §1
[7] = tested on: Staphylococcus epidermidis; assay: Antibacterial activity tested against Staphylococcus epidermidis HCF Berset C; procedure, shortened: as §1

SMILES | MIC (Escherichia coli [1]) | MIC (Escherichia coli [2]) | MIC (Enterobacter cloacae) | Geometric mean (Bacteria) | Geometric mean [3] | MIC (Klebsiella pneumoniae) | MIC (Proteus vulgaris) | MIC (Providencia stuartii) | MIC (Pseudomonas aeruginosa) | MIC (Shigella) | MIC (Staphylococcus aureus [4]) | MIC (Staphylococcus aureus [5]) | MIC (Enterococcus faecalis) | MIC [6] | MIC [7]
Cc1c(N2CCCC(C)(C)C2)c(N)cc2c(=O)c(C(=O)O)cn(C3CC3)c12 | 0.5 µg/mL (≈ 1.35 µM) | 0.5 µg/mL (≈ 1.35 µM) | 16 µg/mL (≈ 43.3 µM) | 1.132 | 6.17 | 0.5 µg/mL (≈ 1.35 µM) | > 128 µg/mL | 8 µg/mL (≈ 21.7 µM) | 64 µg/mL (≈ 173 µM) | 16 µg/mL (≈ 43.3 µM) | 0.5 µg/mL (≈ 1.35 µM) | 0.5 µg/mL (≈ 1.35 µM) | 16 µg/mL (≈ 43.3 µM) | 1 µg/mL (≈ 2.71 µM) | 1 µg/mL (≈ 2.71 µM)
CC1CN(c2cc3c(cc2N)c(=O)c(C(=O)O)cn3C2CC2)CCS1 (stereo not given) | 0.03 µg/mL (≈ 0.0835 µM) | 0.03 µg/mL (≈ 0.0835 µM) | 0.5 µg/mL (≈ 1.39 µM) | 1.32 | 0.451 | 0.03 µg/mL (≈ 0.0835 µM) | 128 µg/mL (≈ 356 µM) | 1 µg/mL (≈ 2.78 µM) | 2 µg/mL (≈ 5.56 µM) | 0.5 µg/mL (≈ 1.39 µM) | 0.5 µg/mL (≈ 1.39 µM) | 0.5 µg/mL (≈ 1.39 µM) | 8 µg/mL (≈ 22.3 µM) | 1 µg/mL (≈ 2.78 µM) | 2 µg/mL (≈ 5.56 µM)
Cc1c(N2CCC3CCCCC3C2)c(N)cc2c(=O)c(C(=O)O)cn(C3CC3)c12 (stereo not given) | 4 µg/mL (≈ 10.1 µM) | 4 µg/mL (≈ 10.1 µM) | 4 µg/mL (≈ 10.1 µM) | 0.186 | 4 | 0.125 µg/mL (≈ 0.316 µM) | 64 µg/mL (≈ 162 µM) | 1 µg/mL (≈ 2.53 µM) | 64 µg/mL (≈ 162 µM) | 2 µg/mL (≈ 5.06 µM) | 0.06 µg/mL (≈ 0.152 µM) | 0.06 µg/mL (≈ 0.152 µM) | 2 µg/mL (≈ 5.06 µM) | 0.25 µg/mL (≈ 0.632 µM) | 0.125 µg/mL (≈ 0.316 µM)
CNc1cc2c(=O)c(C(=O)O)cn(C3CC3)c2c(C)c1N1CCC(C)CC1 | 1 µg/mL (≈ 2.71 µM) | 0.5 µg/mL (≈ 1.35 µM) | 64 µg/mL (≈ 173 µM) | 3.031 | 11.313 | 0.5 µg/mL (≈ 1.35 µM) | > 128 µg/mL | 16 µg/mL (≈ 43.3 µM) | > 128 µg/mL | 64 µg/mL (≈ 173 µM) | 1 µg/mL (≈ 2.71 µM) | 1 µg/mL (≈ 2.71 µM) | 32 µg/mL (≈ 86.6 µM) | 2 µg/mL (≈ 5.41 µM) | 4 µg/mL (≈ 10.8 µM)
Nc1cc2c(=O)c(C(=O)O)cn(C3CC3)c2cc1N1CCCC1 | 0.25 µg/mL (≈ 0.798 µM) | 0.25 µg/mL (≈ 0.798 µM) | 8 µg/mL (≈ 25.5 µM) | 128 | 6.73 | 0.25 µg/mL (≈ 0.798 µM) | 128 µg/mL (≈ 408 µM) | 128 µg/mL (≈ 408 µM) | 128 µg/mL (≈ 408 µM) | 16 µg/mL (≈ 51.1 µM) | 128 µg/mL (≈ 408 µM) | 128 µg/mL (≈ 408 µM) | 128 µg/mL (≈ 408 µM) | 128 µg/mL (≈ 408 µM) | 128 µg/mL (≈ 408 µM)
Cc1c(N2CCc3ccccc3C2)c([N+](=O)[O-])cc2c(=O)c(C(=O)O)cn(C3CC3)c12 | 64 µg/mL (≈ 153 µM) | 4 µg/mL (≈ 9.54 µM) | 64 µg/mL (≈ 153 µM) | 3.482 | 45.25 | 64 µg/mL (≈ 153 µM) | 64 µg/mL (≈ 153 µM) | 64 µg/mL (≈ 153 µM) | 64 µg/mL (≈ 153 µM) | 64 µg/mL (≈ 153 µM) | 64 µg/mL (≈ 153 µM) | 0.25 µg/mL (≈ 0.596 µM) | 4 µg/mL (≈ 9.54 µM) | 4 µg/mL (≈ 9.54 µM) | 2 µg/mL (≈ 4.77 µM)
CN1CCN(c2cc3c(cc2N)c(=O)c(C(=O)O)cn3C2CC2)CC1 | 0.25 µg/mL (≈ 0.73 µM) | 0.03 µg/mL (≈ 0.0876 µM) | 0.25 µg/mL (≈ 0.73 µM) | 4 | 0.642 | 0.03 µg/mL (≈ 0.0876 µM) | 64 µg/mL (≈ 187 µM) | 8 µg/mL (≈ 23.4 µM) | 4 µg/mL (≈ 11.7 µM) | 0.25 µg/mL (≈ 0.73 µM) | 2 µg/mL (≈ 5.84 µM) | 2 µg/mL (≈ 5.84 µM) | 32 µg/mL (≈ 93.5 µM) | 2 µg/mL (≈ 5.84 µM) | 4 µg/mL (≈ 11.7 µM)
CC1CN(c2cc3c(cc2N)c(=O)c(C(=O)O)cn3C2CC2)CCN1 (stereo not given) | 0.03 µg/mL (≈ 0.0876 µM) | 0.03 µg/mL (≈ 0.0876 µM) | 0.25 µg/mL (≈ 0.73 µM) | 10.556 | 0.451 | 0.03 µg/mL (≈ 0.0876 µM) | 32 µg/mL (≈ 93.5 µM) | 16 µg/mL (≈ 46.7 µM) | 2 µg/mL (≈ 5.84 µM) | 0.25 µg/mL (≈ 0.73 µM) | 16 µg/mL (≈ 46.7 µM) | 16 µg/mL (≈ 46.7 µM) | 32 µg/mL (≈ 93.5 µM) | 4 µg/mL (≈ 11.7 µM) | 4 µg/mL (≈ 11.7 µM)
Cc1c(N2CCCC(C)C2)c(N)cc2c(=O)c(C(=O)O)cn(C3CC3)c12 (stereo not given) | 0.03 µg/mL (≈ 0.0844 µM) | 0.03 µg/mL (≈ 0.0844 µM) | 1 µg/mL (≈ 2.81 µM) | 0.162 | 0.414 | 0.03 µg/mL (≈ 0.0844 µM) | 32 µg/mL (≈ 90 µM) | 0.25 µg/mL (≈ 0.703 µM) | 4 µg/mL (≈ 11.3 µM) | 1 µg/mL (≈ 2.81 µM) | 0.03 µg/mL (≈ 0.0844 µM) | 0.06 µg/mL (≈ 0.169 µM) | 2 µg/mL (≈ 5.63 µM) | 0.125 µg/mL (≈ 0.352 µM) | 0.25 µg/mL (≈ 0.703 µM)
Cc1c(N2CCCCC2)c([N+](=O)[O-])cc2c(=O)c(C(=O)O)cn(C3CC3)c12 | 32 µg/mL (≈ 86.2 µM) | 4 µg/mL (≈ 10.8 µM) | 64 µg/mL (≈ 172 µM) | 9.189 | 41.5 | 64 µg/mL (≈ 172 µM) | 64 µg/mL (≈ 172 µM) | 64 µg/mL (≈ 172 µM) | 64 µg/mL (≈ 172 µM) | 64 µg/mL (≈ 172 µM) | 32 µg/mL (≈ 86.2 µM) | 1 µg/mL (≈ 2.69 µM) | 32 µg/mL (≈ 86.2 µM) | 8 µg/mL (≈ 21.5 µM) | 8 µg/mL (≈ 21.5 µM)
Nc1cc2c(=O)c(C(=O)O)cn(C3CC3)c2cc1N1CCc2ccccc2C1 | 128 µg/mL (≈ 341 µM) | 32 µg/mL (≈ 85.2 µM) | 128 µg/mL (≈ 341 µM) | 27.857 | 107.635 | 128 µg/mL (≈ 341 µM) | 128 µg/mL (≈ 341 µM) | 128 µg/mL (≈ 341 µM) | 128 µg/mL (≈ 341 µM) | 128 µg/mL (≈ 341 µM) | 128 µg/mL (≈ 341 µM) | 4 µg/mL (≈ 10.7 µM) | 128 µg/mL (≈ 341 µM) | 16 µg/mL (≈ 42.6 µM) | 16 µg/mL (≈ 42.6 µM)
Cc1c(N2CCC2)c(N)cc2c(=O)c(C(=O)O)cn(C3CC3)c12 | 16 µg/mL (≈ 51.1 µM) | 0.25 µg/mL (≈ 0.798 µM) | 16 µg/mL (≈ 51.1 µM) | 18.379 | 11.313 | 0.25 µg/mL (≈ 0.798 µM) | > 128 µg/mL | 64 µg/mL (≈ 204 µM) | > 128 µg/mL | 16 µg/mL (≈ 51.1 µM) | 8 µg/mL (≈ 25.5 µM) | 8 µg/mL (≈ 25.5 µM) | > 128 µg/mL | 16 µg/mL (≈ 51.1 µM) | 16 µg/mL (≈ 51.1 µM)
COc1ccc(-n2cc(C(=O)O)c(=O)c3cc(N)c(N4CCN(C)CC4)c(C)c32)cc1 | > 128 µg/mL | 16 µg/mL (≈ 37.9 µM) | > 128 µg/mL | 84.45 | 76.109 | 16 µg/mL (≈ 37.9 µM) | 128 µg/mL (≈ 303 µM) | 128 µg/mL (≈ 303 µM) | > 128 µg/mL | > 128 µg/mL | 64 µg/mL (≈ 151 µM) | 64 µg/mL (≈ 151 µM) | 128 µg/mL (≈ 303 µM) | 128 µg/mL (≈ 303 µM) | 64 µg/mL (≈ 151 µM)
Nc1cc2c(=O)c(C(=O)O)cn(C3CC3)c2cc1N1CCNCC1 | 0.25 µg/mL (≈ 0.761 µM) | 0.03 µg/mL (≈ 0.0914 µM) | 0.25 µg/mL (≈ 0.761 µM) | 42.224 | 0.836 | 0.25 µg/mL (≈ 0.761 µM) | 32 µg/mL (≈ 97.5 µM) | 32 µg/mL (≈ 97.5 µM) | 2 µg/mL (≈ 6.09 µM) | 0.25 µg/mL (≈ 0.761 µM) | 64 µg/mL (≈ 195 µM) | 64 µg/mL (≈ 195 µM) | 128 µg/mL (≈ 390 µM) | 16 µg/mL (≈ 48.7 µM) | 16 µg/mL (≈ 48.7 µM)
